The text below walks through data of ChEMBL document CHEMBL1134414, “Synthesis, antitumor cytotoxicity, and DNA-binding of novel N-5,2-di(omega-aminoalkyl)-2,6-dihydropyrazolo[3,4,5-kl]acridine-5-carboxamides” (J Med Chem, 2001).

One experiment has as its system Nucleic Acid. The experiment can be described thus: Apparent equilibrium constant for binding to calf thymus DNA by competitive displacement fluorometric assay. To be noted: Bos taurus. Format: functional.
Turning to `O=C1c2c(O)ccc(O)c2C(=O)c2c(NCCNCCO)ccc(NCCNCCO)c21`, the K app turned out to be 3.41e+08 M⁻¹.

The test system of another experiment is HT-29. As to the kind of experiment: Concentration required to inhibit cell growth by 50% in vitro against Human colon adenocarcinoma cell line. The format is functional, cell-based.
Conditions: not given
The essentials: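 HT29 cells seeded at 2.5×10^4 cells/mL and exposed to drug continuously for 144 h. Assays run in triplicate.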
In general, IC50 refers to the midpoint of a concentration-inhibition curve. A low value points to greater potency. `CN(C)CCNC(=O)c1ccc2c3c(c4cc(O)ccc4nc13)NN2CCN1CCCC1` yielded a half-inhibitory concentration (IC50) of 0.91 µM. Take `O=C(NCCN1CCCCC1)c1ccc2c3c(c4ccccc4nc13)NN2CCN1CCCCC1`: the IC50 was determined as 0.45 µM. On the same count and under the same terms, the result for `CN(C)CCNC(=O)c1ccc2c3c(c4cc(N)ccc4nc13)NN2CCN(C)C` reads 0.91 µM.

Regarding `CN(C)CCCNC(=O)c1ccc2c3c(c4ccccc4nc13)NN2CCN(C)C`, half-maximal inhibition (IC50) required 0.6 µM. Same read-out and setting: for `CN(C)CCNC(=O)c1ccc2c3c(c4ccccc4nc13)NN2CCN1CCCCC1` the value was 0.21 µM; for `CN(C)CCNC(=O)c1ccc2c3c(c4cc(N)ccc4nc13)NN2CCN1CCCCC1`, 0.17 µM. On the same count and under the same terms, for `CN(C)CCNC(=O)c1ccc2c3c(c4ccccc4nc13)NN2CCN1CCCC1` the value was 0.19 µM; for `CN(C)CCCNC(=O)c1ccc2c3c(c4ccccc4nc13)NN2CCCN(C)C`, 2.3 µM; for `CN(C)CCCN1Nc2c3cc(O)ccc3nc3c(C(=O)NCCN(C)C)ccc1c23`, 1.8 µM. Take `CN(C)CCNC(=O)c1ccc2c3c(c4cc([N+](=O)[O-])ccc4nc13)NN2CCN1CCCC1`: 0.36 µM corresponded to half-maximal inhibition (IC50). Same read-out and setting: for `O=C(NCCNCCO)c1ccc2c3c(c4ccccc4nc13)NN2CCN1CCCC1` the value was 1.7 µM.

Regarding `CN(C)CCNC(=O)c1ccc2c3c(c4ccccc4nc13)NN2CCN(C)C`, the IC50 amounted to 0.21 µM.

`CCN(CC)CCNC(=O)c1ccc2c3c(c4ccccc4nc13)NN2CCN(CC)CC` registered a 50% inhibitory concentration (IC50) of 0.41 µM. Same read-out and setting: for `CN(C)CCN1Nc2c3ccccc3nc3c(C(=O)NCCN)ccc1c23` the value was 0.3 µM; for `COc1ccc2c(c1)-c1nn(CCCN(C)C)c3ccc(C(=O)NCCN(C)C)c(c13)N2`, 0.49 µM. `COc1ccc2c(c1)-c1nn(CCN3CCCCC3)c3ccc(C(=O)NCCN(C)C)c(c13)N2` came in with an IC50 of 0.26 µM. As to `CN(C)CCNC(=O)c1ccc2c3c(c4cc(O)ccc4nc13)NN2CCN1CCCCC1`, the concentration for half-maximal inhibition (IC50) worked out at 0.63 µM. With `CN(C)CCNC(=O)c1ccc2c3c(c4cc(O)ccc4nc13)NN2CCN(C)C`, the IC50 came to 0.6 µM. Same read-out and setting: the result for `CN(C)CCNC(=O)c1ccc2c3c(c4cc([N+](=O)[O-])ccc4nc13)NN2CCN1CCCCC1` reads 0.031 µM. The same measure, in the same setting: the result for `CN(C)CCN1Nc2c3ccccc3nc3c(C(=O)NCCNCCO)ccc1c23` reads 0.56 µM; that for `CN(C)CCCN1Nc2c3ccccc3nc3c(C(=O)NCCN(C)C)ccc1c23`, 0.25 µM; that for `O=C(NCCNCCO)c1ccc2c3c(c4ccccc4nc13)NN2CCN1CCCCC1`, 0.56 µM. `CN(C)CCNC(=O)c1ccc2c3c(c4cc([N+](=O)[O-])ccc4nc13)NN2CCN(C)C`: the IC50 is 0.0039 µM. On the same count and under the same terms, the result for `COc1ccc2c(c1)-c1nn(CCN(C)C)c3ccc(C(=O)NCCN(C)C)c(c13)N2` reads 0.12 µM; that for `COc1ccc2c(c1)-c1nn(CCN3CCCC3)c3ccc(C(=O)NCCN(C)C)c(c13)N2`, 0.4 µM.
